Measurements as given in ChEMBL document CHEMBL3227967, “Quantitative structure-activity relationships in 1-aryl-2-(alkylamino)ethanol antimalarials” (J Med Chem, 1979).

Tested on: Plasmodium berghei
Assay: Antimalarial activity against Plasmodium berghei
Format: functional
Settings: not given

In order of falling “log(1/C)” value:
1. CC(C)(C)NCCC(O)c1cc2ccc(C(F)(F)F)cc2c2cc(C(F)(F)F)ccc12 (stereo unspecified)  4.73
2. CCCCN(CCCC)CC(O)c1cc(C(=O)c2cc(C(F)(F)F)cc(C(F)(F)F)c2)nc2c(Cl)cc(Cl)cc12 (stereo unspecified)  4.64
3. CCCCN(CCCC)CC(O)c1cc(C(=O)c2cccc(Cl)c2Cl)nc2c(C(F)(F)F)cc(Cl)cc12 (stereo unspecified)  4.52
4. CCCCN(CCCC)CC(O)c1cc(C(=O)c2cccc(C(F)(F)F)c2)nc2c(C(F)(F)F)cc(Cl)cc12 (stereo unspecified)  4.52
5. CCNCC(O)c1cc2ccc(C(F)(F)F)cc2c2cc(C(F)(F)F)ccc12 (stereo unspecified)  4.39
6. CCCC(CCC)NCC(O)c1cc2ccc(C(F)(F)F)cc2c2cc(C(F)(F)F)ccc12 (stereo unspecified)  4.33
7. CCCCN(CCCC)CC(O)c1cc2cc(Br)c(Br)cc2c2cc(C(F)(F)F)ccc12 (stereo unspecified)  4.31
8. CCCN(CCC)CC(O)c1cc2cc(C(F)(F)F)cc(C(F)(F)F)c2c2ccccc12 (stereo unspecified)  4.31
9. CCCCCN(CCCCC)CC(O)c1cc2ccc(Cl)c(Cl)c2c2cc(C(F)(F)F)ccc12 (stereo unspecified)  4.26
10. CCCCN(CCCC)CC(O)c1cc(-c2ccc(Cl)cc2)cc2cc(Cl)ccc12 (stereo unspecified)  4.24
11. CCCCN(CCCC)CC(O)c1cc(-c2ccc(Cl)cc2)nc2cc(Cl)c(C)cc12 (stereo unspecified)  4.22
12. CCCCCCCN(CCCCCCC)CC(O)c1cc(-c2ccc(Cl)cc2)cc2ccc(OC)cc12 (stereo unspecified)  4.18
13. CCCCN(CCCC)CC(O)c1cc2cc(Br)ccc2c2cc(Br)ccc12 (stereo unspecified)  4.17
14. OC(CC1CCCCN1)c1cc2ccc(C(F)(F)F)cc2c2ccc(Cl)cc12 (stereo unspecified)  4.12
15. OC(Cc1ccc2ccccc2n1)c1cc2ccc(C(F)(F)F)cc2c2cc(C(F)(F)F)ccc12 (stereo unspecified)  4.11
16. CCCCNCC(O)c1cc2ccc(C(F)(F)F)cc2c2cc(C(F)(F)F)ccc12 (stereo unspecified)  4.11
17. CCCN(CCC)CC(O)c1cc2ccc(Cl)c(Cl)c2c2cc(C(F)(F)F)ccc12 (stereo unspecified)  4.03
18. CCCCN(CCCC)CC(O)c1cc(-c2ccc(Cl)cc2)nc2c(Cl)cc(Cl)cc12 (stereo unspecified)  4.03
19. OC(CC1CCCCN1)c1cc2ccc(C(F)(F)F)cc2c2cc(C(F)(F)F)ccc12 (stereo unspecified)  3.99
20. CCCCCN(CCCCC)CC(O)c1cc(-c2ccc(C(F)(F)F)cc2)nc(-c2ccc(C(F)(F)F)cc2)c1 (stereo unspecified)  3.97
21. CCCCN(CCCC)CC(O)c1cc(-c2cccc(C(F)(F)F)c2)nc2c(Cl)cc(Cl)cc12 (stereo unspecified)  3.93
22. CCCCCCCN(CCCCCCC)CC(O)c1cc2ccc(Cl)c(Cl)c2c2cc(C(F)(F)F)ccc12 (stereo unspecified)  3.92
23. OC(CC1CCCCN1)c1cc2cc(Cl)c(Cl)cc2c2cc(Br)ccc12 (stereo unspecified)  3.91
24. CCCCN(CCCC)CC(O)c1cc(-c2ccc(Cl)cc2)nc2c(C)cc(C)cc12 (stereo unspecified)  3.9
25. OC(CC1CCCNC1)c1cc2ccc(C(F)(F)F)cc2c2cc(C(F)(F)F)ccc12 (stereo unspecified)  3.89
26. CCCCNCC(O)c1cc(/C=C/c2ccc(C(F)(F)F)cc2)nc(-c2ccc(C(F)(F)F)cc2)c1 (stereo unspecified)  3.89
27. CC(C)NCCC(O)c1cc2ccc(C(F)(F)F)cc2c2cc(C(F)(F)F)ccc12 (stereo unspecified)  3.89
28. OC(CCC1CCCCN1)c1cc2ccc(Cl)cc2c2cc(Cl)ccc12 (stereo unspecified)  3.89
29. COc1ccc(-c2cc(C(O)CC3CCCCN3)c3cccc(C(F)(F)F)c3n2)cc1 (stereo unspecified)  3.88
30. CCCCCCN(CCCCCC)CC(O)c1cc(-c2ccc(Cl)cc2)nc2c(C)c(Cl)ccc12 (stereo unspecified)  3.85
31. CCCCN(CCCC)CC(O)c1cc2ccc(Cl)cc2c2cc(Cl)ccc12 (stereo unspecified)  3.79
32. CCCCNCC(O)c1cc(-c2ccccc2C(F)(F)F)nc(C(F)(F)F)c1 (stereo unspecified)  3.78
33. CCCCN(CCCC)CC(O)c1cc2cc(Cl)cc(Cl)c2c2cc(C(F)(F)F)ccc12 (stereo unspecified)  3.74
34. CCCCN(CCCC)CC(O)c1cc2cc(SC)ccc2c2cc(Cl)c(Cl)cc12 (stereo unspecified)  3.74
35. CCCCCN(CCCCC)CC(O)c1cc2ccc(Br)cc2c2cc(Br)ccc12 (stereo unspecified)  3.72
36. CCCCN(CCCC)CC(O)c1c(OC)c2cc(Cl)ccc2c2ccc(Cl)cc12 (stereo unspecified)  3.71
37. Cc1cccc2c(C(O)CC3CCCCN3)cc(-c3ccc(Cl)cc3)nc12 (stereo unspecified)  3.67
38. CCCCN(CCCC)CC(O)c1cc(C(F)(F)F)nc2c(C(F)(F)F)cccc12 (stereo unspecified)  3.6
39. CCCCCCCN(CCCCCCC)CC(O)c1cc2ccccc2c2cc(C(F)(F)F)ccc12 (stereo unspecified)  3.56
40. CCCCNCC(O)c1cc(-c2ccc(Cl)cc2)nc(-c2ccc(Cl)cc2)c1 (stereo unspecified)  3.56
41. CCCCCCCN(CCCCCCC)CC(O)c1cc2ccccc2c2cc(Br)ccc12 (stereo unspecified)  3.55
42. CCCCN(CCCC)CC(O)c1c2ccccc2c(Cl)c2ccccc12 (stereo unspecified)  3.51
43. CCCCCCN(CCCCCC)CC(O)c1cc2ccc(Br)cc2c2cc(Br)ccc12 (stereo unspecified)  3.51
44. CCCCN(CCCC)CC(O)c1cc2cc(Br)ccc2c2ccccc12 (stereo unspecified)  3.5
45. CC(C)(C)NCCC(O)c1cc(C(F)(F)F)nc2c(C(F)(F)F)cccc12 (stereo unspecified)  3.47
46. CCCCCCCN(CCCCCCC)CC(O)c1cc2c(Br)cccc2c2cc(C(F)(F)F)ccc12 (stereo unspecified)  3.43
47. CCCCCCN(CCCCCC)CC(O)c1cc(-c2ccc(Cl)cc2)nc2c(Cl)cc(Cl)cc12 (stereo unspecified)  3.37
48. CCCCCCCN(CCCCCCC)CC(O)c1cc2c(Br)cccc2c2cc(Br)ccc12 (stereo unspecified)  3.33
49. CCCCN(CCCC)CC(O)c1cc(-c2cc(OC)c(OC)c(OC)c2)nc2c1cc(Cl)c1ccccc12 (stereo unspecified)  3.32
50. OC(CC1CCCCN1)c1cc2cc(Cl)ccc2c2ccc(C(F)(F)F)cc12 (stereo unspecified)  3.25
51. CCCCN(CCCC)CC(O)c1cc(-c2ccc(F)cc2)nc(-c2ccc(F)cc2)c1 (stereo unspecified)  3.23
52. OC(CC1CCCCN1)c1cc2ccccc2c2ccc(C(F)(F)F)cc12 (stereo unspecified)  3.22
53. OC(C[N+]12CCC(CC1)CC2)c1cc(-c2ccc(Cl)cc2)nc(-c2ccc(Cl)cc2)c1 (stereo unspecified)  3.21
54. CN(C)CC(O)c1cc(-c2ccc(Cl)cc2)nc(-c2ccc(Cl)cc2)c1 (stereo unspecified)  3.18
55. Cc1ccc2c(C(O)CC3CCCCN3)cc3ccc(C(F)(F)F)cc3c2c1 (stereo unspecified)  3.16
56. CCN(CC)CC(O)c1cc(-c2ccc(Cl)c(Cl)c2)nc2ccc(OC)cc12 (stereo unspecified)  3.15
57. COc1cc2c(C(O)CC3CCCCN3)cc(-c3ccc(Cl)c(Cl)c3)cc2cc1Cl (stereo unspecified)  3.14
58. CCCCCCN(CCCCCC)CC(O)c1cc(-c2ccc(Cl)cc2)nc2cc(Cl)c(OC)cc12 (stereo unspecified)  3.07
59. CCCCN(CCCC)CC(O)c1c(C)c(-c2ccc(Cl)cc2)nc2c(Cl)cc(Cl)cc12 (stereo unspecified)  3.06
60. CCCCN(CCCC)CC(O)c1cc(-c2ccc(Cl)c(Cl)c2)cc2cc(Cl)c(OC)cc12 (stereo unspecified)  3.06
61. CCN(CC)CC(O)c1cc(-c2ccc(Cl)c(Cl)c2)nc(-c2ccc(Cl)c(Cl)c2)c1 (stereo unspecified)  3.04
62. CCN(CC)CC(O)c1ccnc2cc(Cl)ccc12 (stereo unspecified)  3.03
63. OC(C[N+]12CCC(CC1)CC2)c1cc2ccc(Cl)cc2c2cc(Cl)ccc12 (stereo unspecified)  2.98
64. CCCCN(CCCC)CC(O)c1cc(C(C)(C)C)nc2c1cc(Cl)c1ccccc12 (stereo unspecified)  2.98
65. CCN(Cc1cc(N)ccc1OC)CC(O)c1cc2ccccc2c2cc(Br)ccc12 (stereo unspecified)  2.97
66. CCCCN(CCCC)CC(O)c1cc(Oc2cc(Cl)cc(Cl)c2)cc2c(Cl)cc(Cl)cc12 (stereo unspecified)  2.9
67. CCCCCCCN(CCCCCCC)CC(O)c1cc2ccc(C(F)(F)F)cc2c2cc(Cl)ccc12 (stereo unspecified)  2.9
68. CCCCN(CCCC)CC(O)c1cc(-c2ccccc2)nc2ccc(OC)cc12 (stereo unspecified)  2.89
69. CCCNCCC(O)c1cc(C(F)(F)F)nc2c(C(F)(F)F)cccc12 (stereo unspecified)  2.82
70. Cc1cc(C)c2nc(Nc3ccc(Cl)cc3)cc(C(O)CC3CCCCN3)c2c1 (stereo unspecified)  2.74
71. OC(CC1CCCCN1)C1CC(c2ccccc2)=Nc2c(Cl)cc(Cl)cc21 (stereo unspecified)  2.71
72. CCCCCCCN(CCCCCCC)CC(O)c1cc(-c2ccc(Cl)cc2)nc(-c2ccc(Cl)cc2)c1 (stereo unspecified)  2.67
73. CCCCN(CCCC)CC(O)c1cc(C2(C)CCCC2)nc2c(Cl)cc(Cl)cc12 (stereo unspecified)  2.66
74. CCCCCCN(CCCCCC)CC(O)c1cc(-c2ccc(OC)cc2)nc2cc(OC)c(Cl)cc12 (stereo unspecified)  2.64
75. CCCCN(CCCC)CC(O)c1cc(Cc2ccccc2)nc2c(Cl)cc(Cl)cc12 (stereo unspecified)  2.6
76. CCCCCCCN(CCCCCCC)CC(O)c1cccc2c1ccc1ccccc12 (stereo unspecified)  2.58
77. OC(CC1CCCCN1)c1cc2cc(Cl)ccc2c2ccccc12 (stereo unspecified)  2.56
78. CCCCCCCN(CCCCCCC)CC(O)c1cccc2c1ccc1ccc(Cl)cc12 (stereo unspecified)  2.54
79. CCCCN(CCCC)CC(O)c1cc(-c2ccccc2)nc2ccccc12 (stereo unspecified)  2.54
80. CCCCCCN(CCCCCC)CCC(O)c1cc2c(O)cccc2c2ccccc12 (stereo unspecified)  2.52
81. CCCCN(CCCC)CC(O)c1cc2ccc(Cl)cc2c2cc(OC)ccc12 (stereo unspecified)  2.49
82. CCCCCCCN(CCCCCCC)CC(O)c1cc2cnccc2c2ccccc12 (stereo unspecified)  2.47
83. CCCCN(CCCC)CC(O)c1cc(C(F)(F)c2ccccc2)nc2c(Cl)cccc12 (stereo unspecified)  2.46
84. CCCCN(CCCC)C(C)CC(O)c1cc(-c2ccc(Cl)cc2)nc2c(C)cc(C)cc12 (stereo unspecified)  2.42
85. CCCCCCCN(CCCCCCC)CC(O)c1cccc2c1ccc1ccc(C(F)(F)F)cc12 (stereo unspecified)  2.34
86. CCCCCCCN(CCCCCCC)CC(O)c1cc2ccncc2c2ccccc12 (stereo unspecified)  2.33
87. CCCCCN(CCCCC)CC(O)c1cccc2c1ccc1ccccc12 (stereo unspecified)  2.33
88. CN1CCN(CC(O)c2cc(-c3ccc(F)cc3)nc3cc(F)ccc23)CC1 (stereo unspecified)  2.27
89. CCCCCCCN(CCCCCCC)CC(O)c1cc2ccccc2c2ncccc12 (stereo unspecified)  2.25
90. Cc1cc(C)cc(-c2cc(C(O)CC3CCCCN3)c3ccccc3n2)c1 (stereo unspecified)  2.24
91. CCCCCCN(CCCCCC)CC(O)c1cccc2ccc3ccccc3c12 (stereo unspecified)  2.2
92. CCCCN(CCCC)CC(O)c1cccc2ccc3ccccc3c12 (stereo unspecified)  2.09
93. CC[C@H]1CN2CC[C@H]1C[C@H]2[C@H](O)c1ccnc2ccc(OC)cc12 [HYDROQUININE]  2.04

Tested on: not listed separately
Assay: Lipophilicity, log P of the compound in 0.1 N HCl solution
Format: physicochemical
Settings: 0.1 N HCl solution; read-out: logP
In short: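 Partition coefficients of the hydrochloride salts were measured from 0.1 N HCl solution unless a footnote says otherwise. Some entries were not measured. They were calculated by adding the Δlog P of the corresponding phenanthrene analogues to the measured log P of a reference hydrochloride.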

In order of rising logP:
1. CCN(CC)CC(O)c1ccc(Cl)c2ccccc12 (stereo unspecified)  0.56
2. O=C(O)c1ccc2cc(C(O)CC3CCCCN3)c3ccc(C(F)(F)F)cc3c2c1 (stereo unspecified)  2.14
3. CCCCCCN(CCCCCC)CC(O)c1cc2ccccc2c2ccccc12 (stereo unspecified)  4.94
